# System: MS2 coat protein
# Assay: apparent Kd, MS2 coat protein; higher = weaker binding; RNA-MaP array; FMN 200 µM where present
# Method in brief: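 The apparent Kd comes from binding curves fitted cluster by cluster, filtered, and summarised as a median. Those curves followed SNAP-549-labelled MS2 coat protein from 0.7 or 1.5 nM, doubling to 3 µM, on Illumina sequencing-chip clusters where stalled E. coli RNA polymerase had transcribed the designs, without and then with constant ligand. The buffer was 100 mM Tris-HCl pH 7.5, 80 mM KCl, 4 mM MgCl2, BSA, DTT, yeast tRNA and Tween-20, and green signal was normalised to red-channel RNA signal and control-cluster median Fmax.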
# [1] = designed as: OFF switch for flavin mononucleotide, no ligand
# [2] = ligand present: flavin mononucleotide, designed as: OFF switch for flavin mononucleotide
# [3] = designed as: ON switch for flavin mononucleotide, no ligand
# [4] = ligand present: flavin mononucleotide, designed as: ON switch for flavin mononucleotide
Sequence,apparent Kd [1],apparent Kd [2],apparent Kd [3],apparent Kd [4]
CUGGUUGUCGAGGAUAUGCACCAGCUCGCUGACGCAGAAGGCGACACAUGAGGAUCACCCAUGUCGGUUCGCGU,21.9 nM,32.9 nM,,
AAAUAAAGCAGUGUGGUAAGAUCACAUGAGGAUCACCCAUGUAAGGAUAUCUGUCCUAAAAGGACAGAGAAGGUACGUCACUGC,18.9 nM,79.6 nM,,
UGUCGGAGCAGAGGAUAUAUACAUGAGGAUCACCCAUGUAAAUGAAUGAGCUGGAAACAGCAUGUAUAGAAGGCUGCUCCGACA,118 nM,298 nM,,
UCAAUCAUGUAAGGAUAUGCAGCCGAAACGGCUGCAGAAGGUACUAUAAUUACAUGAGGAUCACCCAUGUUAUAAAAUUUAUAU,,,169 nM,35.2 nM
GGAAAUCAUGUAGGAUAUGCAUGGCGAAGCUACGCAGAAGGACAUGAGGAUCACCCAUGUUAUAGCGUCCGAUAAAGGAUGCAA,117 nM,164 nM,,
AAAAAUGGAGGAUAUACAUGAGGAUCACCCAUGUGUGACUAUACUAUGCGCUCUUCAGGUAGAAGGCCAAAAAA,28.4 nM,39.4 nM,,
CUAAAUUAGUAGAAGGACGGAGAGUAAGAAGUCGUAGGAUAUACAUAAGACAUGAGGAUCACCCAUGUGUGUAUGUUGGGUAUG,6.54 nM,6.65 nM,,
UUGGGAUGCAAGAAGGGUGACAUGAGGAUCACCCAUGUGUUGUGAAGUCUCGAGAUUUUAUGACCAUAGGAUAUUGCACCGAAC,,,31.6 nM,21.6 nM
GUAAAUCAUGUAGGAUAUGCAUGGCGAAGCUACGCAGAAGGACAUGAGGAUCACCCAUGUCUGUCCGUCUGGAUACAGACGGAC,24.6 nM,195 nM,,
GCUGCAUAGGCAGGAUAUGCAAUAAUUCGAAUAAAAUAUAACGAAUUAACAUGAGGAUCACCCAUGUAGAAGGGCCUGUGCAGU,18.4 nM,16 nM,,
GCGAUUGCGUAGAAGGUACUAUAAAAUACACUGUAAGGAUAUACAAACAUGAGGAUCACCCAUGUAAAUGGAAUUUGCAAUCGC,,,7.8 nM,6.43 nM
AAAUAGGUAGGAUAUACAUGGAUAUACAUUCAUGUGGACCUACAUGAGGAUCACCCAUGUAGAAGGACCUAGUA,40.2 nM,43.7 nM,,
GAGAUGACAGUCAGGAUAUCUGUAGGGCGGACUUAAGAGAAGGGACAUGAGGAUCACCCAUGUGUGAUUGGUUU,266 nM,347 nM,,
UGGAUGUGGGUUCCACAUGAGGAUCACCCAUGUACCGAUGAGAGAAGGCACUCUAGUACCUAGAGUGAGGAUAUCUACAUUCAA,4.32 nM,9.75 nM,,
CGCAAGUCAGGAUAUUCGACUGGUCCAUCUGUGGAUCAGUAGGAGAAGGGACAUGAGGAUCACCCAUGUUUGUU,30.7 nM,46.9 nM,,
ACAUUGAAUGUGAGGAUAUCGAUGUGAUGGGUUGUCGAGAAGGCACAUGAGGAUCACCCAUGUGGGUUGUAGCA,144 nM,362 nM,,
AAAAGCCAAGGAUAUACAUGAGGAUCACCCAUGUAAGAAAUGGGCGCUACCGUUCCGUGUAGAAGGUGGGAAAA,28.6 nM,65 nM,,
GUUAUGUCAGGAUAUGCUUAUGGUGGGUGCUCAGACAUGAUGCAGAAGGGACAUGAGGAUCACCCAUGUACUGU,593 nM,435 nM,,

Sequence,apparent Kd [1],apparent Kd [2],apparent Kd [3],apparent Kd [4]
AACAGUAUAGGAUAUACAUGAGGAUCACCCAUGUGAGAAUUACGUGGCGUACCACGAAGUAGAAGGAUACUGGA,38.6 nM,168 nM,,
AUAAUGAGUCAAGGAUAUCCGAGCUGAAUGCUAGGAGAAGGUGACAUGAGGAUCACCCAUGUCUCUCCGAGCAUGGUAUUCUCA,28.6 nM,33.6 nM,,
GAUAGGAUGUGAGGAUAUGCUGAGGAUACUUCAGCAGAAGGCACAUGAGGAUCACCCAUGUACACUUAUCAUAAAUACCCUAUC,13 nM,17.9 nM,,
AAAAAGGCAGGAUAUACAUGAGGAUCACCCAUGUUUUAAAAAAAAAAAAAAAAAAAAAGUAGAAGGGCCAAAAA,55.4 nM,45.1 nM,,
GGUACUCAAAGAGUACCAAUACGAACAUGAGGAUCACCCAUGUAGGAUAUGCUACUCGAAGAGUAGCAGAAGGACAUGUGCCUA,16.9 nM,113 nM,,
CCAGGCUGUGUGAGGAUAUGCUGGUCCUUGGAUCAGCAGAAGGCACAUGAGGAUCACCCAUGUGAAGAGCUUGG,16.4 nM,65 nM,,
CUGACGAUGUAAGGAUAUGCUGAGGAUAACUCAGCAGAAGGUACAUGAGGAUCACCCAUGUAACGUCAGAAUAAUAAUAAUAAU,12.6 nM,23.1 nM,,
ACAGAGGCUGACAUGAGGAUCACCCAUGUUAGAUUGUUAUGUCAGGAUAUUAUCUGGCAACCAGAUAAGAAGGGACCCUCUGUG,,,31.2 nM,8.45 nM
GGCAUAAACGAGGAUAUCGAUACGGAAACGUAUCGAGAAGGUGUAACAUGAGGAUCACCCAUGUUCCUCAAGCC,38.6 nM,39.5 nM,,
GUCAGCUCGUGAGGAUAUACAAAACUGCUUCGGCAGUGUAUUAAGAUCACAUGAGGAUCACCCAUGUAGAAGGCACGAGCUGAU,8.71 nM,82.3 nM,,
AGCUGUGGCCGAGGAUAUCUAGCUUCAAUAACCGAAAUAUAAUCGGACAUGAGGAUCACCCAUGUAGAGAAGGCGGUCUCAGCA,29.6 nM,29.6 nM,,
CCUGUAAUCCUAUAGGCUUGUUACAUGAGGAUCACCCAUGUCAAGGAUAUAACGUUAAGCUCAUGUUAGAAGGUGACAUGUGGU,164 nM,58.6 nM,,
UGAUUUCAUGUAGGAUAUGCAUGGCGAAGCUACGCAGAAGGACAUGAGGAUCACCCAUGUUUUAGCGUCUGAGUAUAGAUUCUA,140 nM,158 nM,,
AAAAGGGCAGGAUAUACAUGAGGAUCACCCAUGUGAAAAAAAAAAAAAAAAAAAAAGUGUAGAAGGGUCAAAAA,74 nM,76 nM,,
GGCUAGUGAGGAUAUACGUGCAGUCCUCAGUCGCCAGUCGGACAUGAGGAUCACCCAUGUAGAAGGUAUCGGCA,35.8 nM,38.9 nM,,
GGGUACAUCGGAGGAUAUCAUGUAAAUACAUGAGGAUCACCCAUGUCGUUGGAGACAUCGGAGAUUGAGAAGGCCGAUGUACCG,,,199 nM,339 nM
AUGGUGACGUAGAAGGGUGACAUGAGGAUCACCCAUGUGCCGAUAUUUUUCGAAAUAUGUCGGCCACAGGAUAUACGUGCCAUC,,,68.7 nM,136 nM
UGCUACGUUUCGUAGCAGUGUCAUCGAGAAGGCCCUGACAUGAGGAUCACCCAUGUUGUUACAUGGGAGGAUAUCGAUGAUACC,,,11.8 nM,5.25 nM

# — the EternaBench riboswitch data
